Assay results: ChEMBL document CHEMBL4346701, “Synthesis and biological evaluation of tryptophan-derived rhodanine derivatives as PTP1B inhibitors and anti-bacterial agents” (Eur J Med Chem, 2019)
In brackets after ≈: the same amount, converted by molar mass.

How the values were obtained:
Pseudomonas aeruginosa = experiment: Antibacterial activity against Pseudomonas aeruginosa 2742 assessed as reduction in bacterial cell growth incubated for 24 hrs by ELISA; assay type: functional; settings: Pseudomonas aeruginosa, 2742, 24 h
Method in brief: (§1)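 MIC determined by serial dilution in 96-well microtiter plates. Strains used were E. coli 1924 and P. aeruginosa 2742 (Gram-negative), S. mutans 3289 (Gram-positive) and the fungus C. albicans 7535. Gatifloxacin, moxifloxacin, norfloxacin and oxacillin served as antibacterial reference agents, and fluconazole as the antifungal reference.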

Staphylococcus aureus [1] = experiment: Antibacterial activity against Staphylococcus aureus RN4220 assessed as reduction in bacterial cell growth incubated for 24 hrs by ELISA; assay type: functional; settings: RN4220, 24 h
Method in brief: (§2)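 MICs determined by serial dilution in 96-well microtiter plates. The strain panel included Gram-positive S. aureus strains and multidrug-resistant clinical isolates. Gatifloxacin, moxifloxacin, norfloxacin and oxacillin served as antibacterial positive controls.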

Staphylococcus aureus [2] = experiment: Antibacterial activity against Quinolone-resistant Staphylococcus aureus CCARM 3519 assessed as reduction in bacterial cell growth incubated for 24 hrs by ELISA; assay type: functional; settings: CCARM 3519, 24 h; method in brief: as §2
Staphylococcus aureus [3] = experiment: Antibacterial activity against Staphylococcus aureus KCTC209 assessed as reduction in bacterial cell growth incubated for 24 hrs by ELISA; assay type: functional; settings: KCTC209, 24 h; method in brief: as §2
Staphylococcus aureus [4] = experiment: Antibacterial activity against Methicillin-resistant Staphylococcus aureus CCARM 3167 assessed as reduction in bacterial cell growth incubated for 24 hrs by ELISA; assay type: functional; settings: CCARM 3167, 24 h; method in brief: as §2
Streptococcus mutans = experiment: Antibacterial activity against Streptococcus mutans KCTC3289 assessed as reduction in bacterial cell growth incubated for 24 hrs by ELISA; assay type: functional; settings: KCTC3289, 24 h; method in brief: as §1
Staphylococcus aureus [5] = experiment: Antibacterial activity against Quinolone-resistant Staphylococcus aureus CCARM 3505 assessed as reduction in bacterial cell growth incubated for 24 hrs by ELISA; assay type: functional; settings: CCARM 3505, 24 h; method in brief: as §2
Staphylococcus aureus [6] = experiment: Antibacterial activity against Staphylococcus aureus KCTC503 assessed as reduction in bacterial cell growth incubated for 24 hrs by ELISA; assay type: functional; settings: KCTC503, 24 h; method in brief: as §2
Staphylococcus aureus [7] = experiment: Antibacterial activity against Methicillin-resistant Staphylococcus aureus CCARM 3506 assessed as reduction in bacterial cell growth incubated for 24 hrs by ELISA; assay type: functional; settings: CCARM 3506, 24 h; method in brief: as §2
Escherichia coli = experiment: Antibacterial activity against Escherichia coli 1924 assessed as reduction in bacterial cell growth incubated for 24 hrs by ELISA; assay type: functional; settings: Escherichia coli, 1924, 24 h; method in brief: as §1
[8] = molecular target: T1, Tyrosine-protein phosphatase non-receptor type 1 (Homo sapiens, UniProt P18031); experiment: Inhibition of human recombinant GST-tagged PTP1B expressed in Escherichia coli BL21 (DE3) using pNPP as substrate measured for 2 mins by colorimetric analysis
T1 sequence (P18031 whole entry): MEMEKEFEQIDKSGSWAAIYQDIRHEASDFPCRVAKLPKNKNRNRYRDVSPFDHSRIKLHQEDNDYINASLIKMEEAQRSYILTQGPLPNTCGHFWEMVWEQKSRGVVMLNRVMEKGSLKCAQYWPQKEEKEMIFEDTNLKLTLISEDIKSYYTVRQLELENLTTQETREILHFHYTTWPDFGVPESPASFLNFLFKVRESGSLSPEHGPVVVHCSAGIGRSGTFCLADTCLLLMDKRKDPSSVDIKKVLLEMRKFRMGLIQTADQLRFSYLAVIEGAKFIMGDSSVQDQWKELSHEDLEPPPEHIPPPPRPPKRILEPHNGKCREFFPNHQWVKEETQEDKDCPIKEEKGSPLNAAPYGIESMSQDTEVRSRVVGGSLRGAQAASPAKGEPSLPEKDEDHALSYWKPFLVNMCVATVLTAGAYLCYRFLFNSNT

Candida albicans = experiment: Antifungal activity against Candida albicans 7535 assessed as reduction in bacterial cell growth incubated for 24 hrs by ELISA; assay type: functional; settings: Candida albicans, 7535, 24 h; method in brief: as §1

SMILES	MIC (Pseudomonas aeruginosa)	MIC (Staphylococcus aureus [1])	MIC (Staphylococcus aureus [2])	MIC (Staphylococcus aureus [3])	MIC (Staphylococcus aureus [4])	MIC (Streptococcus mutans)	MIC (Staphylococcus aureus [5])	MIC (Staphylococcus aureus [6])	MIC (Staphylococcus aureus [7])	MIC (Escherichia coli)	IC50 [8]	MIC (Candida albicans)
COc1c(N2CCNC(C)C2)c(F)cc2c(=O)c(C(=O)O)cn(C3CC3)c12 (stereo not drawn) [GATIFLOXACIN]	1 µg/mL (≈ 2.66 µM)	0.25 µg/mL (≈ 0.666 µM)	4 µg/mL (≈ 10.7 µM)	2 µg/mL (≈ 5.33 µM)	2 µg/mL (≈ 5.33 µM)	0.25 µg/mL (≈ 0.666 µM)	8 µg/mL (≈ 21.3 µM)	4 µg/mL (≈ 10.7 µM)	2 µg/mL (≈ 5.33 µM)	2 µg/mL (≈ 5.33 µM)		
COc1ccc(COc2ccc3cc(/C=C4\SC(=S)N(C(Cc5c[nH]c6ccccc56)C(=O)O)C4=O)ccc3c2)cc1 (stereo not drawn)	> 64 µg/mL	8 µg/mL (≈ 13.5 µM)	8 µg/mL (≈ 13.5 µM)		8 µg/mL (≈ 13.5 µM)	8 µg/mL (≈ 13.5 µM)	8 µg/mL (≈ 13.5 µM)		8 µg/mL (≈ 13.5 µM)	16 µg/mL (≈ 26.9 µM)	1450 nM	> 64 µg/mL
O=C(O)C(Cc1c[nH]c2ccccc12)N1C(=O)/C(=C/c2ccc3cc(OCc4cccc(Cl)c4)ccc3c2)SC1=S (stereo not drawn)	> 64 µg/mL	4 µg/mL (≈ 6.68 µM)	8 µg/mL (≈ 13.4 µM)		2 µg/mL (≈ 3.34 µM)	2 µg/mL (≈ 3.34 µM)	8 µg/mL (≈ 13.4 µM)		4 µg/mL (≈ 6.68 µM)	2 µg/mL (≈ 3.34 µM)	720 nM	> 64 µg/mL
COc1cc(/C=C2\SC(=S)N(C(Cc3c[nH]c4ccccc34)C(=O)O)C2=O)ccc1OCc1ccc(Br)cc1 (stereo not drawn)	> 64 µg/mL	4 µg/mL (≈ 6.41 µM)	8 µg/mL (≈ 12.8 µM)	4 µg/mL (≈ 6.41 µM)	4 µg/mL (≈ 6.41 µM)	8 µg/mL (≈ 12.8 µM)	4 µg/mL (≈ 6.41 µM)	4 µg/mL (≈ 6.41 µM)	4 µg/mL (≈ 6.41 µM)	8 µg/mL (≈ 12.8 µM)	3180 nM	> 64 µg/mL
O=C(O)C(Cc1c[nH]c2ccccc12)N1C(=O)/C(=C/c2ccc(OCc3ccc(Cl)cc3)cc2)SC1=S (stereo not drawn)	> 64 µg/mL	2 µg/mL (≈ 3.64 µM)	4 µg/mL (≈ 7.29 µM)	4 µg/mL (≈ 7.29 µM)	4 µg/mL (≈ 7.29 µM)	2 µg/mL (≈ 3.64 µM)	4 µg/mL (≈ 7.29 µM)	4 µg/mL (≈ 7.29 µM)	4 µg/mL (≈ 7.29 µM)	4 µg/mL (≈ 7.29 µM)	2440 nM	> 64 µg/mL
COc1c(N2C[C@@H]3CCCN[C@@H]3C2)c(F)cc2c(=O)c(C(=O)O)cn(C3CC3)c12 [MOXIFLOXACIN]		0.25 µg/mL (≈ 0.623 µM)	4 µg/mL (≈ 9.96 µM)			0.25 µg/mL (≈ 0.623 µM)		2 µg/mL (≈ 4.98 µM)				0.5 µg/mL (≈ 1.25 µM)
OC(Cn1cncn1)(Cn1cncn1)c1ccc(F)cc1F [FLUCONAZOLE]												1 µg/mL (≈ 3.27 µM)
CCn1cc(C(=O)O)c(=O)c2cc(F)c(N3CCNCC3)cc21 [NORFLOXACIN]			> 64 µg/mL		8 µg/mL (≈ 25.1 µM)		> 64 µg/mL		4 µg/mL (≈ 12.5 µM)			
COc1cc(/C=C2\SC(=S)N(C(Cc3c[nH]c4ccccc34)C(=O)O)C2=O)ccc1OCc1ccccc1 (stereo not drawn)	> 64 µg/mL	8 µg/mL (≈ 14.7 µM)	16 µg/mL (≈ 29.4 µM)	8 µg/mL (≈ 14.7 µM)	8 µg/mL (≈ 14.7 µM)	8 µg/mL (≈ 14.7 µM)	8 µg/mL (≈ 14.7 µM)	8 µg/mL (≈ 14.7 µM)	8 µg/mL (≈ 14.7 µM)	16 µg/mL (≈ 29.4 µM)	5770 nM	> 64 µg/mL
Cc1ccc(COc2ccc(/C=C3\SC(=S)N(C(Cc4c[nH]c5ccccc45)C(=O)O)C3=O)cc2)cc1 (stereo not drawn)	> 64 µg/mL	4 µg/mL (≈ 7.57 µM)	16 µg/mL (≈ 30.3 µM)	4 µg/mL (≈ 7.57 µM)	8 µg/mL (≈ 15.1 µM)	4 µg/mL (≈ 7.57 µM)	8 µg/mL (≈ 15.1 µM)	8 µg/mL (≈ 15.1 µM)	8 µg/mL (≈ 15.1 µM)	8 µg/mL (≈ 15.1 µM)	5930 nM	> 64 µg/mL
COc1ccccc1COc1ccc2cc(/C=C3\SC(=S)N(C(Cc4c[nH]c5ccccc45)C(=O)O)C3=O)ccc2c1 (stereo not drawn)	> 64 µg/mL	8 µg/mL (≈ 13.5 µM)	8 µg/mL (≈ 13.5 µM)		8 µg/mL (≈ 13.5 µM)	8 µg/mL (≈ 13.5 µM)	8 µg/mL (≈ 13.5 µM)		8 µg/mL (≈ 13.5 µM)	16 µg/mL (≈ 26.9 µM)	1530 nM	> 64 µg/mL
O=C(O)C(Cc1c[nH]c2ccccc12)N1C(=O)/C(=C/c2ccc(OCc3ccc(Cl)cc3Cl)cc2)SC1=S (stereo not drawn)	> 64 µg/mL	4 µg/mL (≈ 6.85 µM)	16 µg/mL (≈ 27.4 µM)	4 µg/mL (≈ 6.85 µM)	8 µg/mL (≈ 13.7 µM)	8 µg/mL (≈ 13.7 µM)	8 µg/mL (≈ 13.7 µM)	8 µg/mL (≈ 13.7 µM)	8 µg/mL (≈ 13.7 µM)	8 µg/mL (≈ 13.7 µM)	3380 nM	> 64 µg/mL
COc1cccc(COc2ccc3cc(/C=C4\SC(=S)N(C(Cc5c[nH]c6ccccc56)C(=O)O)C4=O)ccc3c2)c1 (stereo not drawn)	> 64 µg/mL	8 µg/mL (≈ 13.5 µM)	16 µg/mL (≈ 26.9 µM)		8 µg/mL (≈ 13.5 µM)	8 µg/mL (≈ 13.5 µM)	8 µg/mL (≈ 13.5 µM)		16 µg/mL (≈ 26.9 µM)	16 µg/mL (≈ 26.9 µM)	1670 nM	> 64 µg/mL
O=C(O)CN1C(=O)/C(=C/c2ccc3cc(OCc4ccc(F)cc4)ccc3c2)SC1=S	> 64 µg/mL	4 µg/mL (≈ 8.82 µM)	4 µg/mL (≈ 8.82 µM)		4 µg/mL (≈ 8.82 µM)		4 µg/mL (≈ 8.82 µM)	4 µg/mL (≈ 8.82 µM)	2 µg/mL (≈ 4.41 µM)	> 64 µg/mL		> 64 µg/mL
Cc1onc(-c2ccccc2)c1C(=O)N[C@@H]1C(=O)N2[C@@H]1SC(C)(C)[C@@H]2C(=O)O [OXACILLIN]			1 µg/mL (≈ 2.49 µM)		> 64 µg/mL		1 µg/mL (≈ 2.49 µM)		> 64 µg/mL			
O=C(O)C(Cc1c[nH]c2ccccc12)N1C(=O)/C(=C/c2ccc3cc(OCc4ccccc4)ccc3c2)SC1=S (stereo not drawn)	> 64 µg/mL	8 µg/mL (≈ 14.2 µM)	8 µg/mL (≈ 14.2 µM)		8 µg/mL (≈ 14.2 µM)	8 µg/mL (≈ 14.2 µM)	4 µg/mL (≈ 7.08 µM)		8 µg/mL (≈ 14.2 µM)	8 µg/mL (≈ 14.2 µM)	820 nM	> 64 µg/mL
O=C(O)C(Cc1c[nH]c2ccccc12)N1C(=O)/C(=C/c2ccc3cc(OCc4ccccc4Cl)ccc3c2)SC1=S (stereo not drawn)	> 64 µg/mL	4 µg/mL (≈ 6.68 µM)	4 µg/mL (≈ 6.68 µM)		2 µg/mL (≈ 3.34 µM)	2 µg/mL (≈ 3.34 µM)	4 µg/mL (≈ 6.68 µM)		4 µg/mL (≈ 6.68 µM)	4 µg/mL (≈ 6.68 µM)	800 nM	> 64 µg/mL
